How the values were obtained:
Format in all cases: functional
[1] = system: Canis familiaris; test: Inhibition of histamine stimulated gastric acid secretion in adult mongrel dogs at dose 2 mg/kg given intravenously; settings: Canis lupus familiaris, Stomach, route intravenous
In short: (§1)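 Dogs with Heidenhain pouches, 12–18 kg, fasted 18 h. Compound given iv in 3 mL or by gavage in 5 mL of 0.4% methylcellulose/saline, 1 h after infusion start. 30-min collections titrated. Summed 3-h AO against the same dog's control AO gives % inhibition. Usually one dog per compound.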

[2] = system: Canis familiaris; test: Inhibition of histamine stimulated gastric acid secretion in adult mongrel dogs at dose 8 mg/kg given orally; settings: Canis lupus familiaris, Stomach, route oral; in short: as §1
[3] = species on record: Rattus norvegicus; test: Oral gastric cytoprotective activity in the rat against ethanol-induced lesions; settings: Stomach
In short: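 Rats fasted and water-deprived for 20 h. Compound given orally, 1–30 mg/kg in 0.4% methylcellulose/saline, 30 min before 1 mL absolute ethanol po. Killed 1 h after ethanol. Linear hemorrhagic lesion lengths totalled per stomach, expressed as group mean. ED50 by linear regression.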

[4] = system: Rattus norvegicus; test: Gastric antisecretory activity in the pylorus-ligated rat and the reduction in acid output was measured after 4 hr by intraperitoneal (ip) administration of 40 mg/kg dose.
In short: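 Male Charles River CD rats, 150–200 g, fasted 24 h. Pylorus ligated under Brevital anesthesia. 40 mg/kg given ip in 2.5% Tween 80 at ligation. Stomach contents collected at 4 h and titrated with 0.1 N NaOH to pH 7.0. % inhibition from mean AO, 6 treated vs 8 control rats. Student's t test.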

[5] = system: Canis familiaris; test: Inhibition of histamine stimulated gastric acid secretion in adult mongrel dogs at dose 5 mg/kg given intravenously; settings: Canis lupus familiaris, Stomach, route intravenous; in short: as §1
[6] = system: Canis familiaris; test: Inhibition of histamine stimulated gastric acid secretion in mongrel dogs following 4 mg/kg p.o. administration.; settings: Canis lupus familiaris, Stomach, route oral; in short: as §1

| SMILES | inhibition in vivo at 2 mg/kg [1] | inhibition in vivo at 8 mg/kg [2] | ED50 [3] | inhibition in vivo at 40 mg/kg [4] | inhibition in vivo at 5 mg/kg [5] | inhibition in vivo at 4 mg/kg [6] |
| --- | --- | --- | --- | --- | --- | --- |
| CCc1nc2c(OCc3ccccc3)cccn2c1C | 78% | 27% | 9.8 mg/kg | 79% |  |  |
| Cc1nc2c(OCc3ccccc3)cccn2c1CC(=O)O |  |  |  | 12% | 24% |  |
| Cc1nc2c(OCc3ccccc3)cccn2c1Cl |  | 43% |  | 93% | 37% |  |
| CSCc1c(C)nc2c(OCc3ccccc3)cccn12 |  |  |  | 29% | 8% |  |
| Cc1nc2c(OCc3ccoc3)cccn2c1CC#N |  | 42% | 1.4 mg/kg | 99% | 60% |  |
| Cc1nc2c(OCc3cccc4ccccc34)cccn2c1CC#N |  | 15% | 9.8 mg/kg | 0% | 78% |  |
| Cc1nc2ccc(CCc3ccccc3)cn2c1CC#N |  |  | 2.7 mg/kg | 8% | 0% |  |
| CCSCc1c(C)nc2c(OCc3ccccc3)cccn12 |  |  |  | 36% | 0% |  |
| Cc1nc2c(OCc3ccccc3)cccn2c1C[S+](C)[O-] (centres undefined) |  |  |  | 0% | 18% |  |
| Cc1nc2c(OCc3ccccc3)cccn2c1COC(=O)N(C)C |  | 49% |  | 75% | 23% |  |
| Cc1nc2c(OCc3ccccc3)cccn2c1CC1=NCCN1 |  |  |  | 69% |  |  |
| CCCCC(=O)OCc1c(C)nc2c(OCc3ccccc3)cccn12 |  | 13% |  | 45% | 96% |  |
| CCc1c(C)nc2c(OCc3ccccc3)cccn12 | 37% |  | 2 mg/kg |  |  |  |
| Cc1nc2c(OCc3ccccc3)cccn2c1CS(C)(=O)=O |  |  |  | 61% | 0% |  |
| Cc1cn2cccc(OCc3ccccc3)c2n1 | 61% | 0% | 4 mg/kg | 62% | 70% |  |
| c1ccc(COc2cccn3c4c(nc23)CCCC4)cc1 | 24% | 28% |  |  |  |  |
| CC(=O)c1c(C)nc2c(OCc3ccccc3)cccn12 |  |  |  | 57% | 9% |  |
| Cc1nc2c([S+]([O-])Cc3ccccc3)cccn2c1CC#N (centres undefined) |  |  | 5 mg/kg | 37% | 26% |  |
| Cc1nc2cc(CCc3ccccc3)ccn2c1CC#N | 26% |  | 3 mg/kg | 11% |  |  |
| Cc1nc2c(OCc3ccccn3)cccn2c1CC#N |  |  | 2.4 mg/kg | 56% | 29% |  |
| CNC(=O)Cc1c(C)nc2c(OCc3ccccc3)cccn12 |  |  |  | 24% | 14% |  |
| Cc1nc2c(O)cccn2c1CC#N |  |  |  | 0% | 0% |  |
| Cc1nc2c(OCc3ccccc3)cccn2c1CC(=S)N(C)C |  |  |  | 21% | 0% |  |
| Cc1nc2c(S(=O)(=O)Cc3ccccc3)cccn2c1CC#N |  |  | 16 mg/kg | 9% | 6% |  |
| C/N=C(/S)Cc1c(C)nc2c(OCc3ccccc3)cccn12 |  |  |  | 7% | 0% |  |
| CCOC(=O)c1c(C)nc2c(OCc3ccccc3)cccn12 |  |  |  | 22% |  |  |

| SMILES | inhibition in vivo at 2 mg/kg [1] | inhibition in vivo at 8 mg/kg [2] | ED50 [3] | inhibition in vivo at 40 mg/kg [4] | inhibition in vivo at 5 mg/kg [5] | inhibition in vivo at 4 mg/kg [6] |
| --- | --- | --- | --- | --- | --- | --- |
| Cc1nc2c(OCc3ccccc3)cccn2c1C(N)=O |  |  |  | 42% | 2% |  |
| Cc1nc2c(OCc3ccccc3)cccn2c1CCC#N |  |  | 1.5 mg/kg | 40% | 20% |  |
| Cc1nc2c(C[S+]([O-])c3ccccc3)cccn2c1C (centres undefined) | 0% |  |  | 42% |  |  |
| Cc1nc2c(OCc3ccc(S(C)(=O)=O)cc3)cccn2c1CC#N |  |  |  | 2% |  |  |
| N#CCc1c(C(F)(F)F)nc2c(OCc3ccccc3)cccn12 |  |  |  | 0% | 0% |  |
| Cc1nc2c(OCc3ccccc3)cccn2c1C(C)(C)C#N |  |  | 12.3 mg/kg | 57% | 0% |  |
| Cc1nc2c(SCc3ccccc3)cccn2c1CC#N |  | 2% | 7 mg/kg | 22% | 89% |  |
| Cc1nc2c(OCc3ccccc3)cccn2c1CC(N)=O |  |  | 27 mg/kg | 28% | 46% | 0% |
| COC(=O)Cc1c(C)nc2c(OCc3ccccc3)cccn12 |  |  |  | 23% | 16% |  |
| Cc1nc2c(Oc3ccccc3)cccn2c1CC#N |  |  | 3.4 mg/kg | 24% | 0% |  |
| Cc1nc2c(OCCCc3ccccc3)cccn2c1CC#N |  | 8% | 4.3 mg/kg | 64% | 80% |  |
| Cc1nc2c(OCc3cccnc3)cccn2c1CC#N |  |  | 7.4 mg/kg | 46% | 8% |  |
| Cc1nc2c(OCc3ccncc3)cccn2c1CC#N |  |  | 2.6 mg/kg | 51% | 36% |  |
| COCc1c(C)nc2c(OCc3ccccc3)cccn12 |  | 37% |  | 99% | 29% |  |
| Cc1nc2c(OCc3ccccc3)cccn2c1COC(=O)c1cccnc1 |  | 0% |  | 87% | 88% |  |
| Cc1nc2c(OCc3ccccc3)cccn2c1CC(=N)N |  |  |  | 79% | 0% |  |
| CCOCc1c(C)nc2c(OCc3ccccc3)cccn12 |  | 0% |  | 84% | 35% |  |
| Cc1nc2c(OCc3ccccc3)cccn2c1Br |  | 0% |  | 26% | 63% |  |
| Cc1nc2c(COc3ccccc3)cccn2c1C | 44% | 21% | 6 mg/kg | 48% |  |  |
| Cc1nc2c(OCc3cccc(C(F)(F)F)c3)cccn2c1CC#N |  | 38% | 6.5 mg/kg | 61% | 30% |  |
| CC(=O)OCc1c(C)nc2c(OCc3ccccc3)cccn12 | 54% | 24% | 5.5 mg/kg | 88% | 87% |  |
| Cc1nc2c(OCc3ccccc3)cccn2c1COC(=O)C(C)(C)C | 43% | 12% | 8 mg/kg | 48% |  |  |
| c1ccc(COc2cccn3c4c(nc23)CCC4)cc1 |  |  |  | 26% | 0% |  |
| Cc1nc2c(OCc3ccccc3)cccn2c1C(C)C#N (centres undefined) | 4% | 1% | 2.9 mg/kg | 74% |  |  |
| Cc1nc2c(OCc3ccc(C(C)(C)C)cc3)cccn2c1CC#N |  | 47% |  | 47% | 52% | 37% |

Reference: ChEMBL document CHEMBL1122898, “Antiulcer agents. 1. Gastric antisecretory and cytoprotective properties of substituted imidazo[1,2-a]pyridines” (1985)
